167 variants from the RNAGym collection of RNA variant scans (doi:10.1126/science.aae0568) can be followed below.

First the molecules themselves.
B1: tRNA (parent)
chain: GUUCCGUUGGCGUAAUGGUAACGCGUCUCCCUCCUAAGGAGAAGACUGCGGGUUCGAGUCCCGUACGGAACG

This sample holds only a part of the variants without activity.

The variants in this data set derive from B1. The data set is described as follows: yeast fitness relative to wild type (ratio to wild type); higher = fitter; tRNA-Arg(CCU), competitive growth, 37 C, YPD. A digest of the protocol: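 Start and end populations of a pooled competition were compared by 100-nucleotide paired-end sequencing of gene amplicons. The Saccharomyces cerevisiae strains carried tRNA-Arg(CCU) gene variants at the native genomic locus, synthesised with a 3% per-site mutation rate at 69 sites, and competed in YPD at 37°C for 24 hours in six parallel replicates. Darwinian fitness relative to wild type was based on the change in genotype frequencies. Genotypes required ≥ 100 starting reads, and estimates < 0.5 were set to 0.5.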
For the variant G10C U26G C27G U32A A40U, the yeast fitness was at most 0.5. In the case of G10C U47C G67C it was 0.536; in that of G10C C33G A43G C46G C62G, 0.562; in that of G10C C34A A40G G68C, at most 0.5. As for G10U A15U C31G G50C U59C C62U, the yeast fitness was at most 0.5. As for G10U G17A C24A, the yeast fitness turned out to be 0.643. As for G10C U35G A43C U47C C55U C66U, the yeast fitness is at most 0.5. In the case of G10C C29G A40U C49G it was at most 0.5; in that of G10C U13A, 0.549. Then G10C C30U U54A, with at most 0.5; and G10C C60U G63C, with at most 0.5.

Consider G10C C29U C31U A65U, for which the yeast fitness was at most 0.5.

As for G10C G38C C49A G50C G68C, the yeast fitness is at most 0.5. Then G10C C30G C49G, with at most 0.5; and C11A A15G C22G C61U G68A, with at most 0.5. As for G10C G44A A70U, the yeast fitness was at most 0.5. In the case of G10C U26A C27U C34U C49U it was 0.602. Then G10C U26A C33U U53C, with 0.576; and G10C C61A A69G, with at most 0.5. In the case of G10C U32A it was 0.53; in that of G10C U32C, 0.73. Regarding C11A A14C C34A A70U, the yeast fitness is at most 0.5. Then G10C C29U A40U A65U, with at most 0.5; and G10C G51C, with 0.535. G10C C30G A65C G68C: the yeast fitness is at most 0.5. Then C11A A14G U19G A43C U53A, with at most 0.5; and G10C C34A A57U, with 0.577; and G10C C34U A65G, with at most 0.5.

G10C C31U: the yeast fitness came to 0.78.

Turning to G10C C29G A40G, the yeast fitness is at most 0.5. Then G10C G18A C22U, with 0.633; and G10C U26A C34G, with at most 0.5. In the case of G10C C60U C62U A70C it was at most 0.5. In the case of G10C U19A A37C it was 0.502; in that of C11A A15U A20C C34G C66U, at most 0.5; in that of G10C G52C, at most 0.5. As for G10C U16A C30U U64A, the yeast fitness was at most 0.5. Then G10C G18A C27G G63C, with at most 0.5; and G10C C29G A42U, with 0.554. For G10C C55U G56A, the yeast fitness was at most 0.5. Then G10C C55U G56C, with at most 0.5; and G10C G25C G38C A40G A42G, with at most 0.5. In the case of G10C C34G G56C it was 0.52; in that of G10C U32C C66G, at most 0.5; in that of G10C C34G G67A, at most 0.5. Then G10C C34G G67U, with 0.584. For C11A A15C C34A C66A, the yeast fitness was at most 0.5.

On to G10C C46U C66U, for which the yeast fitness worked out at 0.561. On to G10C C49U, for which the yeast fitness was determined as 0.613.

Regarding G10C C49G, the yeast fitness came out at 0.619. In the case of G10C C49A, the yeast fitness is at most 0.5. Then C11A A14G A43C A57G U59C A70G, with 0.542; and G10C G18C C22U U26G C30U A40G, with at most 0.5.

In the case of C11A A15G C22U C29A A43U A45G, the yeast fitness was at most 0.5. Then G10C C30G C55A, with at most 0.5.

As for G10C U64A, the yeast fitness turned out to be 0.671.

Take G10C C29G U53A: the yeast fitness was at most 0.5. For the variant G10C C33A C62A, the yeast fitness was determined as 0.652. Then G10C U16A A65G, with at most 0.5; and G10C G25C, with 0.615; and G10C U47G, with at most 0.5.

For the variant G10C U47C, the yeast fitness was 0.695. In the case of C11A it was 0.676; in that of G10C C33A G48A, at most 0.5; in that of G10C C31A U32C G39A G52C, at most 0.5.

Consider G10C U19G C62G, for which the yeast fitness was at most 0.5. In the case of G10C G56C it was 0.553; in that of G10C G12A A15G G63A, 0.643; in that of G10C U26C, 0.673. In the case of G10C U53A it was at most 0.5. Consider G10C G18C C24U, for which the yeast fitness was at most 0.5. In the case of C11A A15G it was 0.711; in that of C11A A15U, 0.658. Consider C11A A15G C22U C29A A43U A45G A57U, for which the yeast fitness is at most 0.5. In the case of G10C G18A G25C A45G it was at most 0.5. With G10C G25C G38C A40G A42G U64A G68A, the yeast fitness stood at 0.515. As for G10C C62U U64A, the yeast fitness was at most 0.5.

Take G10C U19A C30G A40C G67C: the yeast fitness was at most 0.5. As to G10C U16G C31A U32G A45G, the yeast fitness was at most 0.5. Then G10C C46U A65C, with 0.621. In the case of C11A A15G C33U A37G it was at most 0.5; in that of C11A A15C C24G C34A, at most 0.5. As for G10C U35G, the yeast fitness was at most 0.5. Then G10C C34U G39U A40C, with at most 0.5; and G10U A69C, with 0.827; and G10C U35G A43C U47C C55U C62U A69C, with at most 0.5. Then G10C G39C G51A, with at most 0.5; and G10C U26A C33U U53C A70C, with 0.724; and G10C C55G A70C, with at most 0.5. Then G10U A40G G58A G68C, with 0.631; and G10C G17A A42U, with at most 0.5.

Take G10C C62A: the yeast fitness came to 0.515. On to G10C G12C G39A, for which the yeast fitness is at most 0.5.

On to C11A A14G G25C C29G, for which the yeast fitness is at most 0.5. In the case of G10C G50A U59A G67C it was at most 0.5; in that of G10C U19C C33G, 0.769; in that of G10C C29G A37G, at most 0.5. Regarding G10C G63A, the yeast fitness came out at 0.59. For G10C G63C, the yeast fitness was at most 0.5.

On to G10C G12C G39A C61U A69C, for which the yeast fitness amounted to 0.528. In the case of G10C C31G C33U C60U it was at most 0.5; in that of G10C G25C U26C U47C, at most 0.5; in that of C11A A14G A20U C22G C24U G48C G52A, 0.57. Then C11A A14G U19G A43C U53A C62A C66U, with at most 0.5; and G10C G63A C66U, with at most 0.5; and G10C C31G C49U, with at most 0.5.

With G10C C31G C33U, the yeast fitness was determined as 0.698. In the case of G10C G38C it was 0.538; in that of G10U, 0.887. In the case of G10C C29G U32G it was at most 0.5; in that of G10C C31A A37U G63A A65G, at most 0.5; in that of G10C C34A A57U G67C, 0.64. For G10C G50U, the yeast fitness was at most 0.5. For the variant G10C U28G G39A C49A, the yeast fitness is at most 0.5. In the case of G10C C29U G56A C61U it was at most 0.5; in that of G10C C30G C60A, at most 0.5; in that of G10C G38A C61A, 0.618. In the case of G10C G17A U35G it was at most 0.5; in that of G10C U26A C33U A70G, at most 0.5; in that of G10C C31A U35C A45U, at most 0.5. On to G10C U19A C29G C34U, for which the yeast fitness was at most 0.5.

In the case of C11A A14C C34A A36G, the yeast fitness is at most 0.5. In the case of G10C G25A U64C it was at most 0.5; in that of C11A A14C, 0.683; in that of G10U G17A C24A C66G, 0.595. In the case of G10U A43G C46U it was at most 0.5. In the case of G10C C66G it was 0.515. Regarding G10C G68U, the yeast fitness came out at 0.693.

Take G10C C30A C66U: the yeast fitness is at most 0.5. In the case of G10C C30A C66A it was at most 0.5; in that of G10C C46A G68C, 0.57.

Take G10C G51C C61U: the yeast fitness was at most 0.5. Then G10C U26C A45G U53C A65C, with at most 0.5; and G10C U13A G25A, with 0.534. Then G10U G17A G25C C29A G52A, with at most 0.5.

Take C11A A15G A40G: the yeast fitness was 0.824. Then G10C C33A A45C, with 0.551; and G10C C34U C60A G67A, with at most 0.5; and G10C C29G G44C C49A U64C, with at most 0.5. Turning to G10C G41C C62U C66G A70G, the yeast fitness was at most 0.5.

For the variant C11A A15G A40G C49U C60A C61A, the yeast fitness was at most 0.5. Consider G10C U28A, for which the yeast fitness came out at 0.59.

As to G10C C49A C55A C62U C66U, the yeast fitness is at most 0.5.

Turning to G10C C33A A36U U53A U54A, the yeast fitness is at most 0.5.

Turning to G10C G23A, the yeast fitness is 0.57. Then G10C C33A G56C, with 0.577; and C11A A14G A43C A57G U59C G63A A70G, with at most 0.5. In the case of G10C C46U it was 0.611; in that of G10C C46A, 0.626; in that of G10C C34G, 0.501. In the case of G10C C34U it was 0.565.

As to G10U C24G A45G, the yeast fitness was at most 0.5. As for G10C C49U C66G, the yeast fitness is at most 0.5. On to G10C G18A G58A C66G, for which the yeast fitness is at most 0.5. Then G10C G67C, with 0.67; and G10C G67A, with 0.673; and G10C U26A C49U A65U, with 0.553. Then C11A A14G C31G C34G C61U, with at most 0.5; and G10C G17A U28G G39A C49A, with at most 0.5. For the variant G10C U16G C31A U32G A57U, the yeast fitness was at most 0.5.

Take G10C U26A C27U C31G A42U U47A U53C: the yeast fitness stood at 0.721. Then G10C U19A C31G C34A A42G, with at most 0.5; and G10C G18C A42G G68A, with at most 0.5; and G10C U13C C24G C55U, with 0.64. As to G10C C29G A65C, the yeast fitness is at most 0.5. In the case of G10C C46A C55U it was 0.603; in that of G10C U13C A15C C24U U54C C60A C62A, at most 0.5.
